In ChEMBL document CHEMBL3046857, “Novel inhibitors of the mitochondrial respiratory chain: oximes and pyrrolines isolated from Penicillium brevicompactum and synthetic analogues” (J Agric Food Chem, 2005):

Tests used:
[1] = target: T1, NADH-ubiquinone oxidoreductase chain 1 (Bos taurus, UniProt P03887); experiment: Inhibition of Bos taurus (beef) heart NAD1 assessed as NADH oxidase activity
Method in brief: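 Beef heart submitochondrial particles, diluted to 0.5 mg/mL in 250 mM sucrose/10 mM Tris-HCl pH 7.4 and pre-activated with 300 µM NADH; then diluted to 6 µg/mL in 50 mM potassium phosphate pH 7.4, 1 mM EDTA, 22 °C. Compounds (ethanol stocks) preincubated with particles 5 min on ice. Aerobic oxidation of 75 µM NADH followed at 340 nm; three experiments; IC50.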

[2] = target: T1, NADH-ubiquinone oxidoreductase chain 1; experiment: Inhibition of Bos taurus (beef) heart NAD1 assessed as NADH-ubiquinone oxidoreductase activity
Method in brief: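 Complex I specific activity in NADH-activated beef heart submitochondrial particles (6 µg/mL; 50 mM potassium phosphate pH 7.4, 1 mM EDTA, 22 °C). Compound preincubated 5 min on ice. 75 µM NADH with 30 µM decylubiquinone as acceptor, plus 2 µM antimycin and 2 mM KCN to block downstream steps. NADH oxidation rate read at 340 nm; three assays; IC50.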

T1 sequence (P03887 whole entry): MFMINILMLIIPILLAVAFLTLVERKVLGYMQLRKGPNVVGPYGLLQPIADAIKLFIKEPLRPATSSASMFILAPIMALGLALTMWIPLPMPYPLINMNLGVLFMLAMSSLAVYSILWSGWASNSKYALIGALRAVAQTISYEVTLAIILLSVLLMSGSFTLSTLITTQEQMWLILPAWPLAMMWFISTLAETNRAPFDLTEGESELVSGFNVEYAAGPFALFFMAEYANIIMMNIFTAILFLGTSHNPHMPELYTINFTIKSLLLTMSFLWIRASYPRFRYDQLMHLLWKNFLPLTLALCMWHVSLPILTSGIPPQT

| SMILES | IC50 ([1]; read-out: IC50) | IC50 [2] | IC50 [1] |
| --- | --- | --- | --- |
| CCCCCCCCC(=O)CC(=O)c1ccc[nH]1 | 8.6 µM | 14.3 µM |  |
| CCC(=O)C(C)C(=O)c1ccc[nH]1 (stereo not drawn) |  |  | Not Active |
| CCC(=O)CC(=O)c1ccc[nH]1 |  |  | Not Active |
| CCCCCCCC1=C(C)C(=O)N2CC/C(=N\O)C2O1 (stereo not drawn) | 0.27 µM | 1.52 µM |  |
| C/C=C/CCCCC1=C(C)C(=O)N2CC/C(=N\O)C2O1 (stereo not drawn) |  |  | Not Active |
| CCCCCCCC(=O)C(C)C(=O)N1C=CCC1 (stereo not drawn) | 4.55 µM |  |  |
| C/C=C/CCCCC(=O)C(C)C(=O)N1C=CCC1 (stereo not drawn) |  |  | Not Active |

Second part, the compound after the results:

| IC50 ([1]; read-out: IC50) | IC50 [2] | IC50 [1] | SMILES |
| --- | --- | --- | --- |
| 214 µM |  |  | CC(C(=O)c1ccccc1)C(=O)c1ccc[nH]1 (stereo not drawn) |
| 0.92 µM | 3.44 µM |  | CC1=C(C(C)c2cccc(Oc3ccccc3)c2)OC2/C(=N/O)CCN2C1=O (stereo not drawn) |
| 6.82 µM |  |  | CC(C(=O)N1C=CCC1)c1cccc(Oc2ccccc2)c1 (stereo not drawn) |
| 5.48 µM | 14.3 µM |  | CC1=C(C(C)c2cccc(Oc3ccccc3)c2)OC2C(O)CCN2C1=O (single isomer, unassigned; diastereomer 1) |
| 3.92 µM | 6.57 µM |  | CC(C(=O)C(C)c1cccc(Oc2ccccc2)c1)C(=O)N1C=CCC1 (single isomer, unassigned; diastereomer 1) |
| 41.5 µM |  |  | CC(C(=O)C(C)c1cccc(Oc2ccccc2)c1)C(=O)N1CC[C@H](O)C1 (single isomer, unassigned; diastereomer 1) |
| 3.13 µM | 11.9 µM |  | CC1=C(C(C)c2cccc(Oc3ccccc3)c2)OC2C(O)CCN2C1=O (single isomer, unassigned; diastereomer 2) |
| 4.4 µM | 16.4 µM |  | CC(C(=O)C(C)c1cccc(Oc2ccccc2)c1)C(=O)N1C=CCC1 (single isomer, unassigned; diastereomer 2) |
| 36.3 µM |  |  | CC(C(=O)C(C)c1cccc(Oc2ccccc2)c1)C(=O)N1CC[C@H](O)C1 (single isomer, unassigned; diastereomer 2) |
